In PubChem BioAssay AID463111 (Johns Hopkins Ion Channel Center, 2010):
About 2,800 (0.9%) of roughly 310,000 compounds were called active.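 Rule for the calls: active = B-score of the integrated calcium signal more than 4 SD below the library mean, with starting fluorescence not abnormally high; inactive = the rest.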 What follows is part of a selection rich in actives, with near analogues and random picks from the rest.

Experiment: enhancers of RGS4 function in calcium signaling – cell-based, HEK293 M3R inducible RGS4, calcium flux, primary screen (AID 463111);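 for B-score: negative B-score means reduced calcium response which marks RGS4 activation or potentiation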
Details: HEK293 M3R/inducible RGS4, carbachol calcium flux Fluo4, at 10 µM; stronger effect = lower value
In short: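 test system = M3R-expressing HEK293 line, RGS4 induced by doxycycline | probe or stimulus = carbachol at ECmax as muscarinic agonist stimulus | timing = dye loading 30 min 37 °C, buffer rest 30 min RT | signal = calcium dye Fluo4 fluorescence | evaluation = B score from integrated fluorescence ratio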

**Q.** For `Oc1ccccc1N1CCN(c2ncnc3sc(-c4ccccc4)cc23)CC1`, which B-score is on record?
**A.** -9.36 (active)

**Q.** For `CCC(C)c1ccc(NC(=S)NCc2ccccn2)cc1` (centres undefined), which B-score is on record?
**A.** inactive

**Q.** With `Cc1cc(C)cc(C(=O)N2CCN=C2SCc2ccc([N+](=O)[O-])cc2)c1` as the molecule, how does the B-score read?
**A.** -8.97 (active)

**Q.** Which B-score does the source give for `COc1cc(NS(=O)(=O)c2ccc(NC(=O)CN3C(=O)c4ccccc4C3=O)cc2)ncn1` here?
**A.** inactive

**Q.** With `CCOc1ccc2[nH]c(=O)c(CN(Cc3nnnn3CCc3ccccc3)CC3CCCO3)cc2c1` (centres undefined) as the molecule, how does the B-score read?
**A.** inactive

**Q.** For `CC[n+]1c(C)n(-c2ccccc2)c2ccc(NC(C)=O)cc21`, which B-score is on record?
**A.** inactive

**Q.** Which B-score does the source give for `O=C(Nc1ccc2c(c1)OCO2)C1CC(c2c(F)cccc2Cl)=NO1` (centres undefined) here?
**A.** inactive

**Q.** Which B-score does the source give for `CCC1CCc2c(sc(NC(C)=O)c2C#N)C1` (centres undefined) here?
**A.** inactive

**Q.** With `COc1ccc2c(c1)C(NS(=O)(=O)OCC(Cl)(Cl)Cl)CCC2` (centres undefined) as the molecule, how does the B-score read?
**A.** inactive

**Q.** For `CC(C)Oc1ccc(CN2CCC(n3nccc3NC(=O)c3cccnc3)CC2)cc1`, which B-score is on record?
**A.** inactive

**Q.** For `COc1cccc(/C=N/NC(=O)c2[nH]nc3c2CCc2ccccc2-3)c1O`, which B-score is on record?
**A.** inactive

**Q.** For `C#CC(CCN1CCCCC1)(OC)c1ccccc1` (centres undefined), which B-score is on record?
**A.** -8.27 (active)

**Q.** With `O=C(CN1CCC(NC(=O)C2CC2)CC1)Nc1ccccc1[N+](=O)[O-]` as the molecule, how does the B-score read?
**A.** inactive

**Q.** Which B-score does the source give for `Cc1ccc(C)c(-c2nnc(NC(=O)CS(=O)(=O)c3ccccc3)o2)c1` here?
**A.** inactive

**Q.** For `Cc1ccc(OCCOc2cccc(/C=N/NC(N)=O)c2)cc1`, which B-score is on record?
**A.** inactive

**Q.** With `Cc1ccc(C)c(N2CCN(C(=O)CCc3nc4ccccc4[nH]3)CC2)c1` as the molecule, how does the B-score read?
**A.** inactive

**Q.** Which B-score does the source give for `CCOC(=O)c1c(-c2ccccc2)csc1NC(=S)NC(=O)c1ccccc1` here?
**A.** inactive

**Q.** For `CC(NCCc1ccc(S(N)(=O)=O)cc1)C(=O)NCc1ccccc1` (centres undefined), which B-score is on record?
**A.** inactive

**Q.** For `Nc1nnc(SCC(=O)NC2CCCc3ccccc32)s1` (centres undefined), which B-score is on record?
**A.** inactive

**Q.** For `Cc1cccc2sc(N(CCCN(C)C)C(=O)CCS(=O)(=O)c3ccccc3)nc12`, which B-score is on record?
**A.** -8.92 (active)

**Q.** For `O=C(CN1CCCCCC1)Nc1ccc(Br)cc1[N+](=O)[O-]`, which B-score is on record?
**A.** inactive

**Q.** Which B-score does the source give for `CN(/C(=N/S(=O)(=O)c1cccs1)c1ccccc1)c1ccc(O)cc1` here?
**A.** inactive

**Q.** Which B-score does the source give for `O=C(COC(=O)Cc1ccc(Br)cc1)Nc1c(F)c(F)c(F)c(F)c1F` here?
**A.** inactive

**Q.** With `CCOC(=O)N1CCN(C(=O)c2nn(-c3ccc(C)cc3)c(=O)c3c2c2ccccc2n3C)CC1` as the molecule, how does the B-score read?
**A.** inactive

**Q.** With `CCOc1ccc(C(CC(=O)O)NC(=O)Cc2ccccc2)cc1OC` (centres undefined) as the molecule, how does the B-score read?
**A.** inactive

**Q.** Which B-score does the source give for `O=C(NCc1ccccc1)C1CCCN(c2nc3ccsc3c(=O)s2)C1` (centres undefined) here?
**A.** inactive

**Q.** With `O=C1c2ccccc2C(=O)N1c1cccc2ccccc12` as the molecule, how does the B-score read?
**A.** inactive

**Q.** Which B-score does the source give for `CCCN(c1ccc(C)cc1)c1nc(=O)c2cccnc2s1` here?
**A.** inactive

**Q.** For `S=c1[nH]nc(-c2ccc(Cl)cc2)n1CC1CCCO1` (centres undefined), which B-score is on record?
**A.** -8.73 (active)

**Q.** For `Cc1ccc(C(=O)N/C(=C\c2cccs2)C(=O)NCCc2ccccn2)cc1C`, which B-score is on record?
**A.** inactive

**Q.** For `COc1ccc(/C(C)=N\NC(=O)c2ccc(-c3ccccc3)cc2)c(F)c1`, which B-score is on record?
**A.** inactive

**Q.** With `CCc1ccc(C(=O)NC(=S)Nc2ccccc2N2CCOCC2)cc1` as the molecule, how does the B-score read?
**A.** inactive

**Q.** Which B-score does the source give for `O=C(Cn1ncc(N2CCCC2)c(Br)c1=O)c1ccc(Cl)cc1` here?
**A.** inactive

**Q.** Which B-score does the source give for `Cc1ccc(C)c(N2CCN(C(=O)Cn3ncn4cccc4c3=O)CC2)c1` here?
**A.** inactive

**Q.** For `O=C(Nc1ccccc1C(=O)Nc1ccncc1)c1ccc([N+](=O)[O-])cc1`, which B-score is on record?
**A.** inactive

**Q.** With `C=CCN(C(=O)Cn1ncc2c1-c1cc(C)ccc1OC2)c1ccccc1` as the molecule, how does the B-score read?
**A.** inactive

**Q.** Which B-score does the source give for `CC(C)c1ccc(/C=C2\NC(=O)NC2=O)cc1` here?
**A.** -8.02 (active)

**Q.** For `CCCOc1ccc(C2c3c(oc4cc(C)c(C)cc4c3=O)C(=O)N2CCCN2CCOCC2)cc1` (centres undefined), which B-score is on record?
**A.** inactive

**Q.** For `CN1C2CCC1CC(NC(=O)c1ccc([N+](=O)[O-])cc1)C2` (centres undefined), which B-score is on record?
**A.** inactive

**Q.** With `O=C(Oc1ccc(-c2nnco2)cc1)c1ccc(F)c(S(=O)(=O)N2CCOCC2)c1` as the molecule, how does the B-score read?
**A.** -7.43 (active)

**Q.** Which B-score does the source give for `Oc1oc(-c2ccccc2Br)nc1/C=N/c1ccccn1` here?
**A.** inactive

**Q.** For `Cn1nc(C(F)(F)F)c(C(=O)Nc2cccc(C(F)(F)F)c2)c1SCc1ccc(Cl)cc1`, which B-score is on record?
**A.** -10.4 (active)

**Q.** Which B-score does the source give for `CC1(C)Cc2c(sc3nc4n(c(=N)c23)CCCCC4)CO1` here?
**A.** inactive

**Q.** Which B-score does the source give for `CC(C)NC(=O)C(=O)NCCCOC(C)C` here?
**A.** inactive

**Q.** For `COCCCNc1nc2ccccc2nc1NS(=O)(=O)c1ccc(F)cc1`, which B-score is on record?
**A.** inactive

**Q.** With `COc1ccccc1Oc1ccc(S(=O)(=O)Nc2cccnc2)cc1` as the molecule, how does the B-score read?
**A.** inactive

**Q.** Which B-score does the source give for `COc1cccc(C2c3[nH]c4ccccc4c3CCN2Cc2cccc(C)n2)c1` (centres undefined) here?
**A.** inactive

**Q.** Which B-score does the source give for `COc1cc(Cl)ccc1OCc1cc(C(=O)N2CC[C@@H]3CCCC[C@H]3C2)no1` here?
**A.** inactive

**Q.** For `CCCCOc1ccc(CSC(=N)N)cc1[N+](=O)[O-]`, which B-score is on record?
**A.** -7.06 (active)

**Q.** For `COC(=O)c1ccccc1NC(=O)CSc1nnnn1C`, which B-score is on record?
**A.** inactive

**Q.** For `COc1ccc(CN(C)C(=O)c2cc(-c3ccc(C)cc3C)nc3ccccc23)c(OC)c1OC`, which B-score is on record?
**A.** -11.6 (active)

**Q.** For `Cc1cccc(C)c1NC(=O)CNC(=O)c1c(C)nn(-c2ccccc2)c1C`, which B-score is on record?
**A.** inactive

**Q.** Which B-score does the source give for `COc1cccc(NC(=S)C(C#N)=C2N(C)c3ccccc3N2C)c1` here?
**A.** inactive

**Q.** Which B-score does the source give for `COc1ccccc1C(CNC(=O)c1cccc(NS(=O)(=O)c2ccc(Br)cc2)c1)N(C)C` (centres undefined) here?
**A.** -8.15 (active)

**Q.** With `CC(=O)c1ccc(OCC(O)CN2CCN(S(=O)(=O)c3cccc(Br)c3)CC2)cc1` (centres undefined) as the molecule, how does the B-score read?
**A.** inactive

**Q.** For `COc1cc(C2OC(c3cc(OC)c(OC)c(OC)c3)C(C)C2C)cc(OC)c1OC` (centres undefined), which B-score is on record?
**A.** inactive

**Q.** With `CCOc1cccc(NC(=O)Cn2nc(-c3ccc4c(c3)OCCO4)ccc2=O)c1` as the molecule, how does the B-score read?
**A.** inactive

**Q.** With `CSc1ccc(NC(=O)/C=C/C(=O)O)cc1` as the molecule, how does the B-score read?
**A.** inactive

**Q.** For `CNC(=O)COc1ccc(S(=O)(=O)Nc2ccccc2)cc1`, which B-score is on record?
**A.** inactive

**Q.** With `COC(=O)c1cccc(N(CC(=O)NCC2CCCO2)C(=O)CCC(=O)Nc2cc(C)on2)c1` (centres undefined) as the molecule, how does the B-score read?
**A.** inactive

**Q.** With `O=C(CN1C(=O)c2cccnc2Oc2ccc(Cl)cc21)NCCc1ccccc1` as the molecule, how does the B-score read?
**A.** inactive

**Q.** Which B-score does the source give for `CCC(=O)N1CCCc2ccccc21` here?
**A.** inactive

**Q.** Which B-score does the source give for `O=C(O)c1cccc2c1C(=O)N(C1CCCC1)C2` here?
**A.** inactive

**Q.** Which B-score does the source give for `Cc1ccccc1-c1nc(CS(=O)(=O)CC(=O)N2CCc3ccccc3C2)c(C)o1` here?
**A.** inactive
